This note sets out measurements from ChEMBL document CHEMBL1127521, “CCK-A-selective tetrapeptides containing lys(N epsilon)-amide residues: favorable in vivo and in vitro effects of N-methylation at the aspartyl residue” (J Med Chem, 1994).

Square brackets hold non-standard residues; d marks the D form. Peptide text beside a SMILES is read from it. * marks the point of attachment. ξ: configuration not given here. Acryloyl(3-(3-pyridyl),E) = O=C(/C=C/c1cccnc1)*; NMeF = CN[C@@H](Cc1ccccc1)C(=O)O; ξW = NC(Cc1c[nH]c2ccccc12)C(=O)O; NMeD = CN[C@@H](CC(=O)O)C(=O)O; X1 = O=C(/C=C/c1ccc(O)cc1)*; X2 = O=C(/C=C/c1cccs1)*; Boc = CC(C)(C)OC(=O)*

For one test, the system named is Rattus norvegicus. Briefly: Compound was evaluated for Appetite suppression, based on intake of liquid diet by food-deprived rats for 1 h following intraperitoneal injection. In kind it is functional. Conditions: ip. The method in brief: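 Rats are food-deprived, dosed intraperitoneally, and their liquid diet intake over the following 1 h is measured as the appetite suppression read-out.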

The target in test [1] is T1, Cholecystokinin receptor type A (Cavia porcellus) (UniProt Q63931).
T1 sequence (whole entry): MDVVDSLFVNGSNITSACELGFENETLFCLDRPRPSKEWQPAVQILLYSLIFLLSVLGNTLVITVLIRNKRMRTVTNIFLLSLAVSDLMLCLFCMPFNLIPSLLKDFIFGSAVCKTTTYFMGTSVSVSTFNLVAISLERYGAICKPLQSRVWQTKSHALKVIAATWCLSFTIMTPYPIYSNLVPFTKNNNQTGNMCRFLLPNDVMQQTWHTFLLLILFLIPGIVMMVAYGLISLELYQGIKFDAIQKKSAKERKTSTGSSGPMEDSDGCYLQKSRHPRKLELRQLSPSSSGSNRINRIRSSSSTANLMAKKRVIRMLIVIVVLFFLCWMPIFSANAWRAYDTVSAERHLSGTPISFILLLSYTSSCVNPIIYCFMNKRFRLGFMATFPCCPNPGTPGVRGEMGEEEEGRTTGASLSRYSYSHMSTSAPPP
Briefly: Percent maximal stimulation of phosphatidylinositol hydrolysis in guinea pig pancreatic acini (CCK-A receptors) relative to CCK-8. In kind it is functional. The method in brief:
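Functional CCK-A assay in guinea pig pancreatic acini. Phosphatidylinositol hydrolysis is measured and expressed as percent of the maximal stimulation produced by CCK-8.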

For test [2], the target named is Cholecystokinin A receptor (Cavia porcellus). The test is described as follows: In vitro inhibition of [125I]CCK-8 binding to guinea pig pancreas.
Test [3] deals with Cholecystokinin B receptor (Cavia porcellus). Briefly: In vitro binding for inhibition of [125I]- Bolton-Hunter-CCK-8 binding in guinea pig cortex.

Molecule `CN(C(=O)[C@H](CCCCNC(=O)/C=C/c1cccnc1)NC(=O)[C@H](Cc1c[nH]c2ccccc12)NC(=O)OC(C)(C)C)[C@@H](CC(=O)O)C(=O)N(C)[C@@H](Cc1ccccc1)C(N)=O` (Boc-WK(Acryloyl(3-(3-pyridyl),E))[NMeD][NMeF]-NH2) [listing 1 of 2 here] displayed an ED50 in the test on Rattus norvegicus of 0.016 µmol/kg.
In turn, `CN(C(=O)[C@H](CCCCNC(=O)/C=C/c1ccc(O)cc1)NC(=O)[C@H](Cc1c[nH]c2ccccc12)NC(=O)OC(C)(C)C)[C@@H](CC(=O)O)C(=O)N(C)[C@@H](Cc1ccccc1)C(N)=O` (Boc-WK(X1)[NMeD][NMeF]-NH2) [listing 1 of 2 here] had an ED50 in the test on Rattus norvegicus of 0.062 µmol/kg.
`CN(C(=O)[C@H](CCCCNC(=O)/C=C/c1cccnc1)NC(=O)C(Cc1c[nH]c2ccccc12)NC(=O)OC(C)(C)C)[C@@H](CC(=O)O)C(=O)N(C)[C@@H](Cc1ccccc1)C(N)=O` (some centres not stated) (Boc-[ξW]K(Acryloyl(3-(3-pyridyl),E))[NMeD][NMeF]-NH2) had a Hydrolysis in test [1] of 94%.
For `CN(C(=O)[C@H](CCCCNC(=O)/C=C/c1cccnc1)NC(=O)[C@H](Cc1c[nH]c2ccccc12)NC(=O)OC(C)(C)C)[C@@H](CC(=O)O)C(=O)N[C@@H](Cc1ccccc1)C(N)=O` (Boc-WK(Acryloyl(3-(3-pyridyl),E))[NMeD]F-NH2) [listing 1 of 2 here], the ED50 with Rattus norvegicus came out at 0.036 µmol/kg.
As to `CN(C(=O)[C@H](CCCCNC(=O)/C=C/c1cccnc1)NC(=O)[C@H](Cc1c[nH]c2ccccc12)NC(=O)OC(C)(C)C)[C@@H](CC(=O)O)C(=O)N(C)[C@@H](Cc1ccccc1)C(N)=O` (Boc-WK(Acryloyl(3-(3-pyridyl),E))[NMeD][NMeF]-NH2) [listing 2 of 2 here], the IC50 in test [2] worked out at 0.05 µM.
In the case of `CN(C(=O)[C@H](CCCCNC(=O)/C=C/c1ccc(O)cc1)NC(=O)[C@H](Cc1c[nH]c2ccccc12)NC(=O)OC(C)(C)C)[C@@H](CC(=O)O)C(=O)N[C@@H](Cc1ccccc1)C(N)=O` (Boc-WK(X1)[NMeD]F-NH2) [listing 1 of 2 here], the ED50 with Rattus norvegicus is 0.018 µmol/kg.
For `CN(C(=O)[C@H](CCCCNC(=O)/C=C/c1cccs1)NC(=O)C(Cc1c[nH]c2ccccc12)NC(=O)OC(C)(C)C)[C@@H](CC(=O)O)C(=O)N(C)[C@@H](Cc1ccccc1)C(N)=O` (some centres not stated) (Boc-[ξW]K(X2)[NMeD][NMeF]-NH2), in test [1], the Hydrolysis was found to be 93%.
Turning to `CN(C(=O)[C@H](CC(=O)O)NC(=O)[C@H](CCCCNC(=O)/C=C/c1cccs1)NC(=O)[C@H](Cc1c[nH]c2ccccc12)NC(=O)OC(C)(C)C)[C@@H](Cc1ccccc1)C(N)=O` (Boc-WK(X2)D[NMeF]-NH2) [listing 1 of 2 here], in the test on Rattus norvegicus, the ED50 was 1.4 µmol/kg.
Consider `CN(C(=O)[C@H](CCCCNC(=O)/C=C/c1cccnc1)NC(=O)[C@H](Cc1c[nH]c2ccccc12)NC(=O)OC(C)(C)C)[C@@H](CC(=O)O)C(=O)N[C@@H](Cc1ccccc1)C(N)=O` (Boc-WK(Acryloyl(3-(3-pyridyl),E))[NMeD]F-NH2) [listing 2 of 2 here], for which the IC50 was determined as 0.041 µM in test [2] and 10.4 µM in test [3].
For `CN(C(=O)[C@H](CCCCNC(=O)/C=C/c1cccs1)NC(=O)[C@H](Cc1c[nH]c2ccccc12)NC(=O)OC(C)(C)C)[C@@H](CC(=O)O)C(=O)N(C)[C@@H](Cc1ccccc1)C(N)=O` (Boc-WK(X2)[NMeD][NMeF]-NH2) [listing 1 of 2 here], the IC50 in test [2] was found to be 0.032 µM; in test [3], 10.9 µM.
`CN(C(=O)[C@H](CC(=O)O)NC(=O)[C@H](CCCCNC(=O)/C=C/c1cccnc1)NC(=O)[C@H](Cc1c[nH]c2ccccc12)NC(=O)OC(C)(C)C)[C@@H](Cc1ccccc1)C(N)=O` (Boc-WK(Acryloyl(3-(3-pyridyl),E))D[NMeF]-NH2) [listing 1 of 2 here] registered an IC50 in test [3] of 0.128 µM.
In test [1], `CN(C(=O)[C@H](CCCCNC(=O)/C=C/c1cccnc1)NC(=O)C(Cc1c[nH]c2ccccc12)NC(=O)OC(C)(C)C)[C@@H](CC(=O)O)C(=O)N[C@@H](Cc1ccccc1)C(N)=O` (some centres not stated) (Boc-[ξW]K(Acryloyl(3-(3-pyridyl),E))[NMeD]F-NH2) gave a Hydrolysis of 98%.
Still for that read-out and setting: under `CN(C(=O)[C@H](CCCCNC(=O)/C=C/c1cccs1)NC(=O)C(Cc1c[nH]c2ccccc12)NC(=O)OC(C)(C)C)[C@@H](CC(=O)O)C(=O)N[C@@H](Cc1ccccc1)C(N)=O` (some centres not stated) (Boc-[ξW]K(X2)[NMeD]F-NH2) stands 95%; under `CN(C(=O)[C@H](CCCCNC(=O)/C=C/c1ccc(O)cc1)NC(=O)C(Cc1c[nH]c2ccccc12)NC(=O)OC(C)(C)C)[C@@H](CC(=O)O)C(=O)N(C)[C@@H](Cc1ccccc1)C(N)=O` (some centres not stated) (Boc-[ξW]K(X1)[NMeD][NMeF]-NH2), 91%.
On to `CN(C(=O)[C@H](CCCCNC(=O)/C=C/c1ccc(O)cc1)NC(=O)[C@H](Cc1c[nH]c2ccccc12)NC(=O)OC(C)(C)C)[C@@H](CC(=O)O)C(=O)N(C)[C@@H](Cc1ccccc1)C(N)=O` (Boc-WK(X1)[NMeD][NMeF]-NH2) [listing 2 of 2 here], for which the IC50 in test [2] is 0.009 µM; in test [3] it was 13.6 µM.
For `CN(C(=O)[C@H](CC(=O)O)NC(=O)[C@H](CCCCNC(=O)/C=C/c1ccc(O)cc1)NC(=O)[C@H](Cc1c[nH]c2ccccc12)NC(=O)OC(C)(C)C)[C@@H](Cc1ccccc1)C(N)=O` (Boc-WK(X1)D[NMeF]-NH2), the ED50 in the test with Rattus norvegicus is 0.413 µmol/kg.
`CN(C(=O)[C@H](CCCCNC(=O)/C=C/c1ccc(O)cc1)NC(=O)C(Cc1c[nH]c2ccccc12)NC(=O)OC(C)(C)C)[C@@H](CC(=O)O)C(=O)N[C@@H](Cc1ccccc1)C(N)=O` (some centres not stated) (Boc-[ξW]K(X1)[NMeD]F-NH2) gave a Hydrolysis in test [1] of 101%.
As to `CN(C(=O)[C@H](CCCCNC(=O)/C=C/c1cccs1)NC(=O)[C@H](Cc1c[nH]c2ccccc12)NC(=O)OC(C)(C)C)[C@@H](CC(=O)O)C(=O)N[C@@H](Cc1ccccc1)C(N)=O` (Boc-WK(X2)[NMeD]F-NH2) [listing 1 of 2 here], the ED50 in the test with Rattus norvegicus is 0.012 µmol/kg.
Regarding `CN(C(=O)[C@H](CCCCNC(=O)/C=C/c1ccc(O)cc1)NC(=O)[C@H](Cc1c[nH]c2ccccc12)NC(=O)OC(C)(C)C)[C@@H](CC(=O)O)C(=O)N[C@@H](Cc1ccccc1)C(N)=O` (Boc-WK(X1)[NMeD]F-NH2) [listing 2 of 2 here], the IC50 in test [2] is 0.005 µM; in test [3], 5.81 µM.
As for `CN(C(=O)[C@H](CC(=O)O)NC(=O)[C@H](CCCCNC(=O)/C=C/c1cccnc1)NC(=O)[C@H](Cc1c[nH]c2ccccc12)NC(=O)OC(C)(C)C)[C@@H](Cc1ccccc1)C(N)=O` (Boc-WK(Acryloyl(3-(3-pyridyl),E))D[NMeF]-NH2) [listing 2 of 2 here], the ED50 in the test on Rattus norvegicus came out at 2.52 µmol/kg.
For `CN(C(=O)[C@H](CC(=O)O)NC(=O)[C@H](CCCCNC(=O)/C=C/c1cccnc1)NC(=O)C(Cc1c[nH]c2ccccc12)NC(=O)OC(C)(C)C)[C@@H](Cc1ccccc1)C(N)=O` (some centres not stated) (Boc-[ξW]K(Acryloyl(3-(3-pyridyl),E))D[NMeF]-NH2), the Hydrolysis in test [1] amounted to 88%.
`CN(C(=O)[C@H](CC(=O)O)NC(=O)[C@H](CCCCNC(=O)/C=C/c1cccs1)NC(=O)C(Cc1c[nH]c2ccccc12)NC(=O)OC(C)(C)C)[C@@H](Cc1ccccc1)C(N)=O` (some centres not stated) (Boc-[ξW]K(X2)D[NMeF]-NH2) showed a Hydrolysis in test [1] of 84%.
As for `CN(C(=O)[C@H](CCCCNC(=O)/C=C/c1cccs1)NC(=O)[C@H](Cc1c[nH]c2ccccc12)NC(=O)OC(C)(C)C)[C@@H](CC(=O)O)C(=O)N(C)[C@@H](Cc1ccccc1)C(N)=O` (Boc-WK(X2)[NMeD][NMeF]-NH2) [listing 2 of 2 here], the ED50 in the test with Rattus norvegicus came out at 0.022 µmol/kg.
In test [1], `CN(C(=O)[C@H](CC(=O)O)NC(=O)[C@H](CCCCNC(=O)/C=C/c1ccc(O)cc1)NC(=O)C(Cc1c[nH]c2ccccc12)NC(=O)OC(C)(C)C)[C@@H](Cc1ccccc1)C(N)=O` (some centres not stated) (Boc-[ξW]K(X1)D[NMeF]-NH2) gave a Hydrolysis of 76%.
Turning to `CN(C(=O)[C@H](CC(=O)O)NC(=O)[C@H](CCCCNC(=O)/C=C/c1cccs1)NC(=O)[C@H](Cc1c[nH]c2ccccc12)NC(=O)OC(C)(C)C)[C@@H](Cc1ccccc1)C(N)=O` (Boc-WK(X2)D[NMeF]-NH2) [listing 2 of 2 here], the IC50 in test [2] amounted to 0.018 µM; in test [3], 0.731 µM.
Consider `CN(C(=O)[C@H](CCCCNC(=O)/C=C/c1cccs1)NC(=O)[C@H](Cc1c[nH]c2ccccc12)NC(=O)OC(C)(C)C)[C@@H](CC(=O)O)C(=O)N[C@@H](Cc1ccccc1)C(N)=O` (Boc-WK(X2)[NMeD]F-NH2) [listing 2 of 2 here], for which the IC50 in test [2] is 0.035 µM; in test [3] it was 4.577 µM.
